# Measurements: ChEMBL document CHEMBL4364341, “Radiosensitization of Head and Neck Squamous Cell Carcinoma (HNSCC) by a Podophyllotoxin” (ACS Med Chem Lett, 2019)
# The source made the active and inactive calls. The calls are words filed in the database; no cut-off is given here.
# Columns and labels:
# FaDu [1] = assay: Selectivity ratio of IC50 for antiproliferative activity against human FADU cells assessed as reduction in colony formation unit to IC50 for antiproliferative activity against human FADU cells assessed as reduction in colony formation unit followed by irradiation with 5 Gy IR; assay type: functional
# SCC-25 [2] = assay: Antiproliferative activity against human SCC25 cells assessed as reduction in cell viability at 1 uM after 6 days by MTT assay relative to control; assay type: functional, cell-based
# In short: (§1)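 FaDu or SCC-25 cells were grown in DMEM with 10% FBS at 37 °C and 5% CO2. They were seeded at 1000 cells/well in 96-well plates for 24 h, then dosed with compound (fresh DMSO stock diluted in medium) or vehicle. After 1 h, X-rays were given with a sliding 5 mm lead shield, so one plate held 0, 2.5, 5 and 10 Gy columns. After 6 days, MTT (0.5 mg/mL, 45 min) was added, then DMSO, and A570 was read. Values were normalised to the unirradiated vehicle control. Fractional inhibition = 1 − surviving fraction.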
# FaDu [3] = assay: Synergistic antiproliferative activity against human FADU cells assessed as reduction in cell viability at 1 uM preincubated for 1 hr followed by irradiation with 5 Gy IR and measured after 6 days by MTT assay relative to control; assay type: functional; settings: light or radiation study; in short: as §1
# FaDu [4] = assay: Antiproliferative activity against human FADU cells assessed as reduction in cell viability at 1 uM after 6 days by MTT assay relative to control; assay type: functional; settings: 144 h; in short: as §1
# FaDu [5] = assay: Synergistic antiproliferative activity against human FADU cells assessed as fractional inhibition at 5 uM preincubated for 1 hr followed by irradiation with 2.5 Gy IR and measured after 6 days by MTT assay (reference value: 0.131); assay type: functional; in short: as §1
# FaDu [6] = assay: Synergistic antiproliferative activity against human FADU cells assessed as combination index at 0.005 uM preincubated for 1 hr followed by irradiation with 2.5 Gy IR and measured after 6 days by MTT assay; assay type: functional
# In short: (§2)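 Combination index was calculated by the Chou–Talalay median-effect method from the 6-day MTT viability data of the single-plate compound/X-ray (2.5, 5, 10 Gy) design. CI < 1 denotes synergy, CI = 1 additivity and CI > 1 antagonism.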
# FaDu [7] = assay: Synergistic antiproliferative activity against human FADU cells assessed as combination index at 0.05 uM preincubated for 1 hr followed by irradiation with 10 Gy IR and measured after 6 days by MTT assay; assay type: functional; in short: as §2
# SCC-25 [8] = assay: Antiproliferative activity against human SCC25 cells assessed as fractional inhibition at 0.005 uM after 6 days in absence of irradiation by MTT assay; assay type: functional; in short: as §1
# SCC-25 [9] = assay: Synergistic antiproliferative activity against human SCC25 cells assessed as fractional inhibition at 0.005 uM preincubated for 1 hr followed by irradiation with 2.5 Gy IR and measured after 6 days by MTT assay (reference value: 0.011); assay type: functional
# In short: (§3)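 SCC-25 cells seeded 1000/well in 96-well plates in DMEM/10% FBS and left 24 h. Drug or vehicle added, then after 1 h X-irradiated to 2.5, 5 or 10 Gy on one plate using a shifted lead shield. Plates incubated 6 days, then MTT (0.5 mg/mL, 45 min), DMSO solubilisation, absorbance at 570 nm. Fractional inhibition = 1 − fraction of surviving cells.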
# SCC-25 [10] = assay: Synergistic antiproliferative activity against human SCC25 cells assessed as fractional inhibition at 5 uM preincubated for 1 hr followed by irradiation with 10 Gy IR and measured after 6 days by MTT assay (reference value: 0.347); assay type: functional; in short: as §3
# SCC-25 [11] = assay: Synergistic antiproliferative activity against human SCC25 cells assessed as combination index at 0.005 uM preincubated for 1 hr followed by irradiation with 2.5 Gy IR and measured after 6 days by MTT assay; assay type: functional
# In short: (§4)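 SCC-25 cells grown in DMEM with 10% FBS at 37 °C, 5% CO2, seeded 1000 cells/well in 96-well plates and left 24 h. Drug in DMSO, diluted in complete medium, added 1 h before X-irradiation. A movable 5 mm lead shield gave 0, 2.5, 5 or 10 Gy on one plate. After 6 days, MTT readout at 570 nm. Combination index by Chou–Talalay from viability data.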
# SCC-25 [12] = assay: Synergistic antiproliferative activity against human SCC25 cells assessed as combination index at 0.5 uM preincubated for 1 hr followed by irradiation with 2.5 Gy IR and measured after 6 days by MTT assay; assay type: functional; in short: as §4
# SCC-25 [13] = assay: Synergistic antiproliferative activity against human SCC25 cells assessed as combination index at 0.05 uM preincubated for 1 hr followed by irradiation with 5 Gy IR and measured after 6 days by MTT assay; assay type: functional; in short: as §4
# SCC-25 [14] = assay: Synergistic antiproliferative activity against human SCC25 cells assessed as combination index at 0.5 uM preincubated for 1 hr followed by irradiation with 5 Gy IR and measured after 6 days by MTT assay; assay type: functional; in short: as §4
# SCC-25 [15] = assay: Synergistic antiproliferative activity against human SCC25 cells assessed as combination index at 0.005 uM preincubated for 1 hr followed by irradiation with 10 Gy IR and measured after 6 days by MTT assay; assay type: functional; in short: as §2
# FaDu [16] = assay: Induction of cell cycle arrest in human FADU cells assessed as decrease in cyclin B1 at 0.5 uM incubated for 48 hrs by immunoblot analysis; assay type: functional, cell-based
# In short: (§5)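 FaDu cells received compound at 0.5 μM, 5 Gy IR, or both. After 48 h, lysates were immunoblotted for NRF2, cyclin B1, CDK1, Bax and Bcl-2. Membranes were then stripped and reprobed for β-actin as the loading control.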
# FaDu [17] = assay: Synergistic induction of cell cycle arrest in human FADU cells assessed as decrease in CDK1 at 0.5 uM followed by irradiation with 5 Gy IR incubated for 48 hrs by immunoblot analysis; assay type: functional, cell-based
# In short: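 FaDu cells received drug, 5 Gy IR, or both; vehicle-only controls. Lysates collected after 48 h and immunoblotted with primary antibodies to NRF2, cyclin B1, CDK1, Bax and Bcl-2. Membranes stripped and reprobed for beta-actin as loading control.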
# FaDu [18] = assay: Induction of apoptosis in human FADU cells assessed as increase in Bax at 0.5 uM followed by irradiation with 5 Gy IR incubated for 48 hrs by immunoblot analysis; assay type: functional, cell-based; in short: as §5
smiles,measurement,setting,value
COc1ccc2c(c1)N(CCO)C1=C(C(=O)OC1)C2c1ccccc1 (stereo not drawn),Ratio IC50,FaDu [1],13
same,inhibition,SCC-25 [2],inactive
same,inhibition at 1 µM,FaDu [3],48%
same,inhibition at 1 µM,FaDu [4],20%
same,fractional inhibitory concentration index (FICI),FaDu [5],0.501
same,CI,FaDu [6],0.406
same,CI,FaDu [7],0.572
same,fractional inhibitory concentration index (FICI),SCC-25 [8],0.009
same,fractional inhibitory concentration index (FICI),SCC-25 [9],0.015
same,fractional inhibitory concentration index (FICI),SCC-25 [10],0.71
same,CI,SCC-25 [11],1.216
same,CI,SCC-25 [12],0.386
same,CI,SCC-25 [13],1.753
same,CI,SCC-25 [14],0.395
same,CI,SCC-25 [15],1.021
same,Activity,FaDu [16],Active
same,Activity,FaDu [17],Active
same,Activity,FaDu [18],Active
